High-throughput results as filed in PubChem.
MrgX1 allo act: positive allosteric modulators of MrgX1, primary screen, HEK293 cells, Fluo-4 calcium flux; 0.63% of 310,000 active; FDSS; active compounds read high; B-score at 10 µM; Mas-related G-protein coupled receptor member X1 (Homo sapiens), Q96LB2;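 active = plate-corrected calcium response at least 3 library SD above typical, normal starting fluorescence, not activating the receptor alone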;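 note: compound read alongside a low EC10 to EC30 dose of BAM8-22 agonist; peak minus trough fluorescence over baseline measured at the second addition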
RGS4 block: RGS4 inhibitors, primary screen, cell-based, HEK293 M3R inducible RGS4, calcium flux; Fluo-4 calcium flux; active compounds read high; triggered by carbachol at its EC20; 0.45% of 310,000 active; B-score at 10 µM;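 active = B-score, a plate-corrected calcium signal, over three deviations above library mean, with baseline fluorescence within five deviations of library mean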;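 note: RGS4 expression induced by doxycycline in cells with stable M3 receptor; B-score is computed from the integrated fluorescence ratio over baseline after carbachol; higher B-score means a larger calcium signal and so more RGS4 inhibition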
Target sequence (P49798 whole entry, looked up): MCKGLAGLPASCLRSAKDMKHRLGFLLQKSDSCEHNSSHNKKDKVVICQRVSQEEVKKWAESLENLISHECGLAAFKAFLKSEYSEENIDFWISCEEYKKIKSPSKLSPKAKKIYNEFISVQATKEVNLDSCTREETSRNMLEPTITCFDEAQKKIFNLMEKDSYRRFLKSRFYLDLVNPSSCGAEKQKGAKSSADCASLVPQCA
MrgX1 ag: agonists of human MrgX1 receptor, primary screen, HEK293 cells, Fluo-4 calcium flux. Fluo-4 calcium fluorescence, agonist mode; active compounds read high. B-score at 10 µM. 0.44% of 310,000 active. AID 588627, 2011;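 active = calcium response B-score plate-corrected fluorescence ratio at least 3 library SD, with starting fluorescence B-score inside 5 SD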
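System: HEK293 cells stably expressing human MrgX1 receptor; Dosing: test compound in the initial addition of three; Schedule: overnight plating, then 30 min 37 °C plus 30 min room-temperature dye loading; Detection: kinetic calcium dye fluorescence, Fluo-4 NW; Controls: per-plate positive and negative controls for Z′ factor.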
RGS4 act: RGS4 potentiators or activators, primary screen, cell-based, HEK293 M3R inducible RGS4, calcium flux; carbachol calcium flux Fluo4; active compounds read low; B-score at 10 µM; 0.92% of 310,000 active; AID 463111, 2010;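 active = B-score of the integrated calcium signal more than 4 SD below the library mean, with starting fluorescence not abnormally high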;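 note: negative B-score means reduced calcium response which marks RGS4 activation or potentiation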
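Assay system: HEK293 FlpIn-TREx cells, stable M3R, doxycycline-inducible RGS4 / Probe or stimulus: carbachol, ECmax concentration / Times: overnight RGS4 induction, 30 min dye load 37 °C, 20 min compound RT / Signal: kinetic calcium fluorescence imaging with Fluo4-AM dye, 2 µM / Measure: Agonist-evoked peak-minus-minimum fluorescence over baseline, integrated ratio, B score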
MrgX1 antag: antagonists of human MrgX1 receptor, primary screen, HEK293 cells, Fluo-4 calcium flux; Mas-related G-protein coupled receptor member X1 (Homo sapiens), Q96LB2; BAM8-22 antagonism; active compounds read low; B-score at 10 µM; 1.3% of 310,000 active;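 active = calcium-response B-score plate-corrected more than 3 library SD below zero, starting fluorescence within 5 deviations, no agonist response on first addition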;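 note: peak minus trough fluorescence over baseline after final BAM8-22 challenge near maximal dose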
Numbers stand for hits; - = inactive; . = no result given. In the library only some 3.5% were active in any assay of this set; here they are far more common.

SMILES	MrgX1 allo act	RGS4 block	MrgX1 ag	RGS4 act	MrgX1 antag
O=C(Cn1c(-c2ccccn2)nc2ccccc21)N/N=C/c1cccnc1	-	-	-	-	-
CCOc1cc(CNCc2ccccc2)ccc1OCc1ccc(Cl)cc1	-	-	-	-	-
CCCCOc1ccc(CSC2=NCCN2)cc1[N+](=O)[O-]	-	-	28	-	-
COc1ccc(S(=O)(=O)Cc2ccc(C(=O)NCCc3cc(OC)ccc3OC)o2)cc1	7.5	-	-	-	-
CC1CCN(CCCCOc2ccc(C(=O)c3ccccc3)cc2)CC1	-	-	-	-9.6	-
O=C(CCCN1C(=O)/C(=C/c2cccs2)SC1=S)Nc1cccnc1	-	-	-	-	-5.6
CC(=O)N1CCc2cc(C(=O)CN3CCN(c4ccccn4)CC3)ccc21	-	-	-	-	-
CC1CC(C)CN(C(=O)c2ccc(S(=O)(=O)N3CC(C)CC(C)C3)cc2)C1 (configuration not stated)	-	-	-	-	-
Cn1c(N)c(C(=O)COC(=O)C2=NNC(=O)CC2)c(=O)n(C)c1=O	-	-	-	-	-
Cc1ncc([N+](=O)[O-])n1CC(=O)N/N=C/c1ccc(F)cc1	-	-	-	-	-
Cc1nc(N/N=C/c2ccccc2)nc(N(C)c2ccccc2)c1[N+](=O)[O-]	-	-	-	-	-7.6
CCOC(=O)C1=C(CSc2nc3c(cc2C#N)CCC3)OC(N)=C(C#N)C1c1ccccc1 (configuration not stated)	-	-	-	-	-
CCOc1ccc(C2C=C(c3ccc(F)cc3)Nc3ncnn32)cc1 (configuration not stated)	8.4	-	-	-	-
CCc1noc(C)c1C(=O)N1CCCSC1=Nc1ccccc1Cl	-	-	-	-	-
N=C(N)SCc1ccc(O)c([N+](=O)[O-])c1	-	-	-	-	-
COC(=O)c1sc2ccccc2c1-n1cccc1C(=O)C(=O)Nc1ccc(OC)cc1	-	-	-	-	-
CC(C)CC(NC(=O)c1ccccc1)C(=O)N/N=C/c1ccco1 (configuration not stated)	-	-	30	-	-
Cc1ccc(OCC(COCc2ccccc2)NC(C)C)cc1 (configuration not stated)	-	-	-	-	-
Cc1cccnc1NC(=O)c1csnn1	-	-	-	-	-
Oc1ccccc1-c1nc(NCC2CCCO2)c2ccccc2n1 (configuration not stated)	-	-	-	-8.4	-
CCCC[C@H]1COCCS(=O)(=O)N1Cc1ccc(Br)cc1	-	-	-	-7.1	-
Cc1nn(C)c(C)c1S(=O)(=O)N1CCC(CO)(CC2CCCCO2)CC1 (configuration not stated)	-	-	-	-	-
c1ccc(C2=Nn3c(nnc3-c3ccco3)SC2)cc1	-	-	-	-	-
O=C(Cc1cccc2ccccc12)Nc1ccc(Br)cc1C(=O)O	-	-	-	-	-6.3
CCOC(=O)CSc1nc2c(c(=O)[nH]1)C(C)(CC)Cc1ccccc1-2 (configuration not stated)	-	-	-	-	-
SMILES	MrgX1 allo act	RGS4 block	MrgX1 ag	RGS4 act	MrgX1 antag
CCC(=O)Nc1cccc(C(=O)/C=C/c2ccc(F)cc2)c1	-	-	29	-	-
CCN(Cc1ccncc1)S(=O)(=O)c1ccc(C(C)=O)cc1	-	-	-	-	-
Cc1ccc(COC(=O)c2ccc3ccccc3n2)cc1	-	-	-	-	-
Cc1ncc(CO)c(/C=N/NC(=O)c2ccc(Br)cc2)c1O	-	8.4	-	-	-
COc1cc(/C=N/Nc2nc(-c3ccc(S(=O)(=O)N(C)C)cc3)cs2)ccc1O	-	-	-	-7.4	-
COc1ccccc1N1CCN(CCN2C(=O)C3CCCN3C2=O)CC1 (configuration not stated)	-	-	-	-	-
Cc1nnc2n(c1=O)C(CS(=O)(=O)c1ccccc1)CS2 (configuration not stated)	-	-	-	-	-
CN1CCN(/N=C/c2ccc(-c3ccccc3)cc2)CC1	-	-	-	-	-
N#Cc1ccccc1Oc1ccccc1C=O	-	-	27	-	-
N#CC1=C(SCC(=O)NCc2ccccc2)NC(=O)CC1c1ccco1 (configuration not stated)	-	-	-	-	-
